Test results from ChEMBL document CHEMBL1126125, “Synthesis and antibacterial activity of 1-(substituted pyrrolyl)-7-(substituted amino)-6-fluoro-1,4-dihydro-4-oxo-3- quinolinecarboxylic acids” (1992).
In brackets after ≈: the same amount, converted by molar mass.

Tests used:
Staphylococcus aureus = experiment: In vitro antibacterial activity against Staphylococcus aureus ATCC 6538p.; assay type: functional
Method in brief: (§1)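 Agar dilution MIC. Organisms grown overnight in brain-heart infusion broth at 37 °C. Compound stock of 5 mg/mL serially diluted two-fold in BHI agar, giving final test concentrations of 200 to […] μg/mL. Plates incubated 24 h at 37 °C. MIC read as the lowest concentration that inhibited visible growth.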

Escherichia coli = experiment: In vitro antibacterial activity against Escherichia coli ATCC 25922.; assay type: functional; method in brief: as §1

Row | Structure (SMILES) | MIC (Staphylococcus aureus) [µg/mL] | MIC (Escherichia coli) [µg/mL]
1 | O=C(O)c1cn(-c2ccc([N+](=O)[O-])cc2)c2cc(Cl)c(F)cc2c1=O | 6.25 (≈ 17.2 µM) | 12.5 (≈ 34.5 µM)
2 | CN1CCN(c2cc3c(cc2F)c(=O)c(C(=O)O)cn3-c2cc([N+](=O)[O-])cn2C)CC1 | 6.25 (≈ 14.6 µM) | 3.12 (≈ 7.28 µM)
3 | O=C(O)c1cn(-c2ccc([N+](=O)[O-])cc2)c2cc(N3CCCC3)c(F)cc2c1=O | > 100 | > 100
4 | Cn1cc(N)c(-n2cc(C(=O)O)c(=O)c3cc(F)c(N4CCNCC4)cc32)c1 | 100 (≈ 259 µM) | 50 (≈ 130 µM)
5 | Cn1cc([N+](=O)[O-])cc1-n1cc(C(=O)O)c(=O)c2cc(F)c(N3CCCC3)cc21 | 0.78 (≈ 1.95 µM) | 12.5 (≈ 31.2 µM)
6 | Cn1cc(-n2cc(C(=O)O)c(=O)c3cc(F)c(N4CCCNCC4)cc32)c([N+](=O)[O-])c1 | 100 (≈ 233 µM) | 100 (≈ 233 µM)
7 | CN1CCN(c2cc3c(cc2F)c(=O)c(C(=O)O)cn3-c2ccc([N+](=O)[O-])cc2)CC1 | 25 (≈ 58.6 µM) | 12.5 (≈ 29.3 µM)
8 | Cn1cc([N+](=O)[O-])cc1-n1cc(C(=O)O)c(=O)c2cc(F)c(Cl)cc21 | 50 (≈ 137 µM) | 100 (≈ 273 µM)
9 | Cn1cc(-n2cc(C(=O)O)c(=O)c3cc(F)c(N4CCCCC4)cc32)c([N+](=O)[O-])c1 | 50 (≈ 121 µM) | 100 (≈ 241 µM)
10 | CC1CCCN(c2cc3c(cc2F)c(=O)c(C(=O)O)cn3-c2cc([N+](=O)[O-])cn2C)C1 (stereo not drawn) | 3.12 (≈ 7.29 µM) | 100 (≈ 233 µM)
11 | CC1CN(c2cc3c(cc2F)c(=O)c(C(=O)O)cn3-c2cn(C)cc2[N+](=O)[O-])CCN1 (stereo not drawn) | 100 (≈ 233 µM) | 100 (≈ 233 µM)
12 | CN1CCN(c2cc3c(cc2F)c(=O)c(C(=O)O)cn3-c2cn(C)cc2[N+](=O)[O-])CC1 | 100 (≈ 233 µM) | 100 (≈ 233 µM)
13 | Cn1cc(-n2cc(C(=O)O)c(=O)c3cc(F)c(N4CCCC4)cc32)c([N+](=O)[O-])c1 | > 100 | > 100
14 | Cn1cc(-n2cc(C(=O)O)c(=O)c3cc(F)c(Cl)cc32)c([N+](=O)[O-])c1 | 100 (≈ 273 µM) | 100 (≈ 273 µM)
15 | Cn1cc(-n2cc(C(=O)O)c(=O)c3cc(F)c(N4CCNCC4)cc32)c([N+](=O)[O-])c1 | 100 (≈ 241 µM) | 100 (≈ 241 µM)
16 | CC1CCN(c2cc3c(cc2F)c(=O)c(C(=O)O)cn3-c2cn(C)cc2[N+](=O)[O-])CC1 | 12.5 (≈ 29.2 µM) | > 100
17 | CC1CCCN(c2cc3c(cc2F)c(=O)c(C(=O)O)cn3-c2ccc([N+](=O)[O-])cc2)C1 (stereo not drawn) | > 100 | > 100
18 | CC1CCCN(c2cc3c(cc2F)c(=O)c(C(=O)O)cn3-c2cn(C)cc2[N+](=O)[O-])C1 (stereo not drawn) | 25 (≈ 58.4 µM) | > 100
19 | CN1CCN(c2cc3c(cc2F)c(=O)c(C(=O)O)cn3-c2ccc(F)cc2)CC1 [DIFLOXACIN] | 0.195 (≈ 0.488 µM) | 0.39 (≈ 0.976 µM)
